Experimental data pooled from the literature.
Each line is one published result; the experiments were not run side by side.
Target: Serine/threonine-protein kinase TAO1 (TAOK1, Homo sapiens, UniProt Q7L7X3)
Sequence (Q7L7X3 1-1001, as in one of the studies): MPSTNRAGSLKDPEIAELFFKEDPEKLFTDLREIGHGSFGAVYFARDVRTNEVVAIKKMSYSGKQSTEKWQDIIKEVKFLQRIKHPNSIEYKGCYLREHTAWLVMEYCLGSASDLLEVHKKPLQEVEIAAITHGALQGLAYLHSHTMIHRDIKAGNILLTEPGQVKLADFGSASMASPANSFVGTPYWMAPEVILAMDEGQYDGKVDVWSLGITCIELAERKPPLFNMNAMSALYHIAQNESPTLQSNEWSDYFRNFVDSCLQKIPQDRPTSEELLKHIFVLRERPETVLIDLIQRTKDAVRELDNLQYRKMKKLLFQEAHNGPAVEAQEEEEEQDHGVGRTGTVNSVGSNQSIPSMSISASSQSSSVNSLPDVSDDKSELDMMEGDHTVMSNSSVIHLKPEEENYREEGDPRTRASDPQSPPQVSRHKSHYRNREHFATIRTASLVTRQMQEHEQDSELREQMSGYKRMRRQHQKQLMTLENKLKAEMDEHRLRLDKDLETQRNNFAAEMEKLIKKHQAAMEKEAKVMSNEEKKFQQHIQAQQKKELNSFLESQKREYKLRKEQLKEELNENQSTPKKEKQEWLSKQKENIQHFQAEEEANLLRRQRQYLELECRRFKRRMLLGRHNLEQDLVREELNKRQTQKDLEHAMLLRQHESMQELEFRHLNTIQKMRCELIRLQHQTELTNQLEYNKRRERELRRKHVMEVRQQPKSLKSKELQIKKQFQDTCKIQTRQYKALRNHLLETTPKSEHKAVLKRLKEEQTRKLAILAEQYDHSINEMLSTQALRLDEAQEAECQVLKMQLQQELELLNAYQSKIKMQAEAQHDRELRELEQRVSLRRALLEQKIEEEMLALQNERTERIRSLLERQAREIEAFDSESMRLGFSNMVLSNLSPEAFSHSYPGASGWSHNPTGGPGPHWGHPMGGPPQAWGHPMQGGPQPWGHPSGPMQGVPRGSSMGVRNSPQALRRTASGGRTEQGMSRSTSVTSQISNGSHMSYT

O=C1Nc2ccc(Cl)cc2C1=Cc1cc(Cl)c(O)c(Cl)c1 has a remaining signal of 71.6% (cell-free assay; 0.5 µM).
The remaining activity of Cc1ccc(C(=O)Nc2ccc(CN3CCN(C)CC3)c(C(F)(F)F)c2)cc1C#Cc1cnc2cccnn12 is reported as 67% (enzyme activity, inhibitor; 23.5 nM).
COc1cc(Nc2cnc(C#N)c(O[C@H](C)CN(C)C)n2)ncc1-c1cnn(C)c1 gave a remaining activity of 75% (enzyme activity, inhibitor, radiometric; 10 µM).
The remaining signal of Cc1ccc(NC(=O)c2ccc(C)c(C(F)(F)F)c2)cc1C#Cc1nn(C2CCC(O)CC2)c2ncnc(N)c12 (centres unmarked) is reported as 18% (cell-free assay; 10 µM).
For Cc1cc(NC(=O)c2cccc3cc(-c4cccc5[nH]nc(N)c45)ccc23)ccc1F, the activity vs control was 103% (enzyme activity, inhibitor; 0.1 µM).
For CNC(=O)Nc1ccc2c(c1)CC[C@@]21OC(=O)N(CC(=O)N(Cc2ccc(F)cc2)[C@@H](C)C(F)(F)F)C1=O, the remaining binding was 94% (cell-free assay, competition with immobilised ligand; 1 µM).
With COc1cc(/C=C/C(=O)CC(=O)/C=C/c2ccc(O)c(OC)c2)ccc1O the activity vs control was 84% (enzyme activity, inhibitor; 1 µM).
C[C@H](c1ccnc(Nc2nc3ccc(-c4cc(N(C)C)ncn4)cc3[nH]2)c1)N1CCN(C(=O)CC(F)(F)F)CC1 gave a remaining binding of 100% (cell-free assay, competition with immobilised ligand; 0.1 µM).
The remaining signal of N#CCCc1ccc2c(c1)-c1[nH]c3ccc([N+](=O)[O-])cc3c1CC(=O)N2 is reported as 73.1% (cell-free assay; 0.5 µM).
With O=C(Nc1cnn(-c2csc(C(=O)NC3COC3)c2)c1)Nc1c(F)cccc1Cl the remaining activity was 90.6% (enzyme activity, inhibitor; 5 µM).
COc1cc(-c2cn(C3CCc4ccccc4N(CC(F)(F)F)C3=O)nn2)ccc1-n1ccc(C)n1 (centres unmarked) has a remaining binding of 92% (cell-free assay, competition with immobilised ligand; 1 µM).
For O=C1NC(=O)c2cc(Nc3ccc(F)cc3)c(Nc3ccc(F)cc3)cc21, the remaining signal was 90.3% (cell-free assay; 0.5 µM).
Cc1nc(C2CCN(C(=O)c3ccc(OC(F)(F)F)cc3N)CC2)c2ncc(N3CCN(C)CC3)cc2n1 gave a remaining binding of 100% (cell-free assay, competition with immobilised ligand; 1 µM).
Cn1c(=O)n(-c2ccc(C(C)(C)C#N)cc2)c2c3cc(-c4cnc5ccccc5c4)ccc3ncc21 gave a remaining activity of 81% (enzyme activity, inhibitor; 10 µM).
For COc1ccc2cc(OCC3(C(=O)O)CN(C(=O)c4ccc(F)cc4)C3)ccc2c1, the remaining binding was 100% (cell-free assay, competition with immobilised ligand; 1 µM).
For Cc1sc(C(=O)NC2COC2)cc1-n1cc(NC(=O)Nc2c(F)cccc2Cl)cn1, the remaining activity was 108% (enzyme activity, inhibitor; 10 µM).
FC(F)c1nc2ccccc2n1-c1nc(N2CCOCC2)nc(N2CCOCC2)n1 gave a remaining activity of 93% (enzyme activity, inhibitor; 10 µM).
For O=C(Nc1cccnn1)N1CC(C/C=C/c2cncc(Oc3ccc(C(F)(F)F)cn3)n2)C1, the remaining binding was 91% (cell-free assay, competition with immobilised ligand; 1 µM).
FC(F)(F)Oc1cccc(-c2cnc3ccc(-c4ccncc4)nn23)c1 has an activity vs control of 87% (enzyme activity, inhibitor, radiometric; 5 µM).
CC(C)(O)[C@H]1CC[C@H](Nc2ccc3ncc(-c4cccc(C(F)(F)F)c4)n3n2)CC1 has a remaining activity of 82.6% (enzyme activity, inhibitor; 1 µM).
